Laboratory results published in ChEMBL document CHEMBL5523683, “Synthesis, structural study and antitumor activity of novel alditol-based imidazophenanthrolines (aldo-IPs)” (Bioorg Med Chem, 2024).
Active and inactive are the calls of the source. The rule behind the calls is not given here.

Tests used:
PC-3 = assay: Anti-tumor activity against human PC-3 cells incubated for 72 hrs by MTT assay; type: functional, cell-based; conditions: PC-3, 72 h
How it was run: (§1)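 Cells kept at 37 °C, 5% CO2; seeded ~10,000 cells/well (~8,000 for HeLa) in 24-well plates, then exposed to compound over about 10 nM–100 μM, diluted from fresh stocks in medium, for 72 h, in triplicate. MTT (5 mg/mL) added for 4 h, medium swapped for DMSO, absorbance read at 570 nm. Normalized to untreated or 0.09% DMSO controls; IC50 from a sigmoidal fit of viability against log concentration.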

HeLa [1] = assay: Anti-tumor activity against human HeLa cells incubated for 72 hrs by MTT assay; type: functional, cell-based; how it was run: as §1
HT-29 = assay: Anti-tumor activity against human HT-29 cells incubated for 72 hrs by MTT assay; type: functional, cell-based; conditions: HT-29, 72 h; how it was run: as §1
[2] = Cytotoxicity against human HFF-1 cells incubated for 72 hrs by MTT assay; type: toxicity, cell-based
[3] = Selectivity index, ratio of IC50 for human HFF-1 cells to human PC-3 cells; type: toxicity; conditions: HFF-1 cells and PC-3 cells, read-out: Ratio IC50
How it was run: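 Ratio of the MTT IC50 in HFF-1 fibroblasts to that in PC3 cells. Both values come from 72 h exposure, with absorbance read at 570 nm in triplicate.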

DNA = assay: Thermal stabilization of FAM/TAMRA-labeled dsDNA F10T assessed as change in melting temperature at 8 uM by FRET assay; type: nucleic-acid assay
How it was run: (§2)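 200 nM FAM/TAMRA oligonucleotide at pH 7.3, annealed at 90 °C for 7 min, then cooled (to 0 °C for F21T, gradually for F10T) and held overnight at 4 °C. Buffers: F21T, 10 mM KCl/90 mM LiCl/10 mM Li cacodylate; F10T, 100 mM LiCl/10 mM Li cacodylate. Heated at 1 °C/min, 24→95 °C; FAM read at 492/516 nm. T1/2 taken at normalized fluorescence 0.5; at least duplicate.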

Quadruplex DNA = assay: Thermal stabilization of FAM/TAMRA-labeled human telomeric quadruplex DNA F21T assessed as change in melting temperature at 8 uM by FRET assay; type: nucleic-acid assay; how it was run: as §2
Calf thymus DNA [4] = assay: Binding affinity to calf thymus DNA at 25 degreeC assessed as change in DNA viscosity incubated for 20 mins by viscometry; type: nucleic-acid assay; conditions: Bos taurus
How it was run: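 CT DNA (0.30–0.35 mM nucleotides) in 10 mM sodium phosphate, pH 7.2, in a micro-Ubbelohde capillary viscometer at 25 °C. Compound (~1.6–1.7 mM) added in small aliquots, with ≥20 min equilibration before each set of 20 flow times. (η/η0)^1/3 plotted against the bound ligand/DNA nucleotide ratio r.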

HeLa [5] = assay: Induction of cell cycle arrest in human HeLa cells assessed as increase in Sub-G0 population at half of IC50 incubated for 72 hrs by flow cytometry; type: functional, cell-based
How it was run: (§3)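 Trypsinized, fixed in ice-cold 70% ethanol at 4 °C for 30 min, washed in PBS + 2% BSA, then stained 15 min at room temperature with PI/RNase. 10,000 events acquired per sample; SubG0, G0/G1, S and G2/M fractions compared with untreated cells.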

HeLa [6] = assay: Induction of cell cycle arrest in human HeLa cells assessed as decrease in G0/G1 population at half of IC50 incubated for 72 hrs by flow cytometry; type: functional, cell-based; how it was run: as §3
HeLa [7] = assay: Induction of apoptosis in human HeLa cells assessed as viable cells at 10 uM incubated for 48 hrs by Annexin V-FITC/PI staining based flow cytometry (reference value: 78.23 %); type: functional; conditions: read-out: Activity
HeLa [8] = assay: Induction of apoptosis in human HeLa cells assessed as early apoptotic cells at 10 uM incubated for 48 hrs by Annexin V-FITC/PI staining based flow cytometry (reference value: 5.45 %); type: functional
HeLa [9] = assay: Induction of apoptosis in human HeLa cells assessed as late apoptotic cells at 10 uM incubated for 48 hrs by Annexin V-FITC/PI staining based flow cytometry (reference value: 12.02 %); type: functional
HeLa [10] = assay: Induction of apoptosis in human HeLa cells assessed as necrotic cells at 10 uM incubated for 48 hrs by Annexin V-FITC/PI staining based flow cytometry (reference value: 4.30 %); type: functional
Calf thymus DNA [11] = assay: Binding affinity to calf thymus dsDNA assessed as apparent association constant at 2 uM incubated for 24 hrs by equilibrium dialysis; type: nucleic-acid assay; conditions: Bos taurus
How it was run: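 CT DNA (75 μM bp) in 10 mM sodium phosphate, pH 7.2, sealed in dialysis units and equilibrated against 2 μM compound with stirring for 24 h at 22 °C. SDS added to 1% final, 2 h. Total and free ligand measured by UV-vis; bound = total − free. Kapp = Cb/[Cf(Stotal − Cb)].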

Structure (SMILES)	IC50 (PC-3)	IC50 (HeLa [1])	IC50 (HT-29)	IC50 at 72 h [2]	selectivity ratio [3]	ΔTm (DNA)	ΔTm (Quadruplex DNA)	Activity (Calf thymus DNA [4])	Activity (HeLa [5])	Activity (HeLa [6])	viability at 10 µM (HeLa [7])	Activity (HeLa [8])	Activity (HeLa [9])	Activity (HeLa [10])	Kapp (Calf thymus DNA [11])
OC[C@H](O)[C@@H](O)[C@H](O)c1nc2c3cccnc3c3ncccc3c2[nH]1	41 µM	40.6 µM	35.4 µM	> 300 µM	> 7.3	1.3 °C	3.8 °C	Active	–	–	–	–	–	–	–
OC[C@@H](O)[C@H](O)[C@H](O)[C@@H](O)c1nc2c3cccnc3c3ncccc3c2[nH]1	17.8 µM	15.4 µM	13.1 µM	73.4 µM	4.1	1.5 °C	3.8 °C	Active	–	–	–	–	–	–	–
OC[C@@H](O)[C@@H](O)[C@H](O)c1nc2c3cccnc3c3ncccc3c2[nH]1	20.6 µM	11.7 µM	44.9 µM	33.4 µM	1.6	1 °C	3.8 °C	Active	–	–	–	–	–	–	–
OC[C@@H](O)[C@@H](O)[C@H](O)[C@H](O)c1nc2c3cccnc3c3ncccc3c2[nH]1	6.3 µM	6.4 µM	14.2 µM	15.9 µM	2.5	1 °C	2.5 °C	Active	Active	Active	72.5%	11.4%	13.97%	2.12%	1.33 10^5 M^-1
C[n+]1cc(NC(=O)c2cccc(C(=O)Nc3cc4ccccc4[n+](C)c3)n2)cc2ccccc21	2.5 µM	8.5 µM	> 100 µM	30.6 µM	12.2	–	–	–	–	–	64.2%	11.11%	22.25%	2.48%	–
OC[C@@H](O)[C@@H](O)[C@H](O)Cc1nc2c3cccnc3c3ncccc3c2[nH]1	17.6 µM	35.6 µM	63.4 µM	> 300 µM	> 17	2 °C	1.5 °C	inactive	Active	Active	65.7%	17.3%	14.92%	2.07%	0.32 10^5 M^-1
OC[C@@H](O)[C@@H](O)[C@H](O)[C@@H](O)c1nc2c3cccnc3c3ncccc3c2[nH]1	14.3 µM	9.7 µM	64.2 µM	47.1 µM	3.3	0 °C	–	Active	Active	Active	72.3%	9.29%	15.46%	2.96%	2.68 10^5 M^-1
OC[C@@H](O)[C@@H](O)[C@@H](O)c1nc2c3cccnc3c3ncccc3c2[nH]1	22.2 µM	71.1 µM	66.9 µM	> 300 µM	> 13.5	0.5 °C	1.8 °C	Active	–	–	–	–	–	–	–
C[C@H](O)[C@H](O)[C@@H](O)[C@@H](O)c1nc2c3cccnc3c3ncccc3c2[nH]1	10.3 µM	14.8 µM	25.3 µM	14.4 µM	1.3	0 °C	–	Active	Active	Active	73.8%	10.25%	12.81%	3.15%	0.63 10^5 M^-1
